# Rtt109 Vps75 = inhibitors of C. albicans Rtt109/Vps75 HAT, primary screen, biochemical, ThioGlo CoA-SH fluorescence, plate reader; purified Rtt109/Vps75, 4 h; hit rate 0.16% among 330,000; inhibition, % at 34.9 µM; AID 540336, 2011;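 active means inhibition of at least 50% in every replicate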
# Target sequence (Q5AAJ8 whole entry, looked up): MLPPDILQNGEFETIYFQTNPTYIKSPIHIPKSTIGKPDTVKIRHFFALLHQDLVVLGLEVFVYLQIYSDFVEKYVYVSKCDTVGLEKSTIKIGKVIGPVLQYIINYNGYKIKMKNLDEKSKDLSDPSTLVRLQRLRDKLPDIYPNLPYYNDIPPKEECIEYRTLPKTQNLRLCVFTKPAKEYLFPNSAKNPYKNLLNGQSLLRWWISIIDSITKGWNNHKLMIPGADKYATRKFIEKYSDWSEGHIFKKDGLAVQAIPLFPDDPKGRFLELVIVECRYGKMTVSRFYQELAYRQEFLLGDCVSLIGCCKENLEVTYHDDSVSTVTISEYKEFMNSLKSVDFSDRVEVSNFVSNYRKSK
# HIV Env fusion = inhibitors of HIV-1 Env-driven cell-cell fusion, primary screen, HeLa-JRFL effector, CEM21 target cells, luciferase. inhibition, % at 12.3 µM. hit rate 1.1% among 360,000. AID 651610, 2012;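 active means mean replicate inhibition score of at least 50 and every replicate individually at or above 50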
# Cneo AK release = Cryptococcus neoformans cell lysis inducers, primary screen, AK release luminescence, single concentration; AID 651654, 2012; C. neoformans lysis, adenylate kinase release luminescence, 4 h; normalised: neutral wells 0, clomiphene wells 100; hit rate 0.2% among 360,000; lysis activity, % at 15 µM;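 active means mean lysis activity across replicates of at least 80%, whatever share of replicates individually reach that level; inactive means mean lysis activity below 80%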
#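 Assay system: Cryptococcus neoformans yeast cells / Dosing: single-point compound dose / Timing: 4 h at 37 °C static, read 1 h later / Measured by: luminescence of released adenylate kinase using an AK detection reagent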
# INS-1E GSIS act = GLuc luminescence reporter in INS-1E cells, primary screen for activators of glucose-dependent secretion of insulin; activation, % at 16.6 µM; hit rate 0.61% among 370,000; INS-1E GLuc reporter insulin secretion, 2-3 h;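 active means lowest replicate activation of at least 40%, so every replicate reaches that level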
# miR122 inh = miR-122 Renilla sensor signal increase in Huh7, primary screen, miR-122 inhibitor project, cell-based, single point, plate reader. Huh7 miR-122 Renilla luciferase sensor, 48 h; neutral wells = 0, positive control = 100. activation (reporter increase), % at 12.5 µM. hit rate 0.3% among 340,000;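 active means mean replicate activation score at least 90 and every replicate individually at or above 90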;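 further: higher luciferase means less miR-122 activity so hits act as miR-122 inhibitors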
# dFosB act = activators of delta FosB homodimer, primary screen, biochemical, fluorescence polarization, TAMRA-CDK5 oligo, single point; Protein FosB (Mus musculus), P13346; purified delta FosB; percent of positive-control signal above neutral wells; activation, % at 25 µM; hit rate 0.99% among 340,000; AID 493131, 2011;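 active means mean activation above about 17%, with every replicate also reaching it, limit read from the data, passing the limit was not always enough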
# A number is an active result; . = inactive; ? = inconclusive; / = not tested or not shown; ! = not active in a repeat; [ ] = dose if it differs, or a comment. Sampled rows, rich in hits. Any-hit rate of the full collection: about 2.4%.
SMILES,Rtt109 Vps75,HIV Env fusion,Cneo AK release,INS-1E GSIS act,miR122 inh,dFosB act
CO[C@H]1CN(C)C(=O)c2cc(NC(=O)C3CCOCC3)ccc2OC[C@@H](C)N(Cc2nccs2)C[C@@H]1C,/,/,.,.,/,/
COC(=O)CSc1ncnc2scc(-c3ccccc3)c12,.,.,.,59.8,.,.
C/C(=N\NC(=O)c1c[nH]c2ccccc12)c1ccccn1,.,.,/,.,/,.
O=C(CCN1C(=O)/C(=C/c2ccc(F)cc2)SC1=S)NC1C=CS(=O)(=O)C1 (configuration not stated),.,.,.,.,/,.
O=C(Nc1cccnc1)c1ccc(CN2CCc3ccccc3C2)cc1,.,54,.,/,.,.
COc1ccc(CNC(=O)C2(c3ccc(Cl)cc3)CC2)cc1,56,.,.,.,.,.
COCCNC(=O)CSc1ccc(-c2nc3ccccc3[nH]2)cn1,.,.,.,.,.,.
COc1cccc(NS(=O)(=O)c2ccc(Br)s2)c1,.,.,.,/,218,.
Clc1ccc(CN2CCN(c3ncnc4scc(-c5cccs5)c34)CC2)cc1,.,65.5,.,/,.,.
COc1ccc(-c2ccc(-c3cc(=O)oc4cc(OC)c(OC)c(OC)c34)cc2)cc1OC,.,?,.,.,/,.
C/C(=N\NC(=O)c1cccc(Br)c1)c1ccc(Br)cc1,.,.,.,56.3,/,.
Cc1ccccc1-c1ccccc1[C@@H]1[C@H](C#N)N(C(=O)c2cccc(F)c2)[C@H]1CO,/,/,/,.,/,/
COc1ccc2c(c1)CCc1c(C(=O)Nc3cc(C)n(Cc4ccc(Cl)cc4)n3)noc1-2,.,.,.,47,.,.
O=C(C[C@H]1CC[C@H]2[C@@H](COC[C@@H](O)CN2C(=O)Nc2cccc(Cl)c2)O1)NCCCN1CCOCC1,/,.,.,.,.,/
CCOc1ccc(C(=O)Nc2ccc(NC(=O)c3cccs3)cc2)cc1[N+](=O)[O-],.,.,.,103.6,.,.
O=C(c1ccc2c(c1)OCO2)N1CCc2ccccc2C1,.,.,.,81.2,.,.
CCN(CC)CCn1c2ccccc2c2nc3ccc([N+](=O)[O-])cc3cc21,.,.,.,.,.,51
Nc1cc2ccncc2c2ccccc12,.,62,.,.,.,23
COc1ccc(NC(=O)N(C)C[C@H]2Oc3ccc(NS(=O)(=O)c4ccc(Cl)cc4)cc3CC(=O)N([C@@H](C)CO)C[C@@H]2C)cc1,/,.,.,.,.,/
COc1ccccc1-c1cnc2c(Nc3cccc(OC(F)(F)C(F)F)c3)nccn12,/,.,.,79,.,/
O=C(NC1CCCC1)N1CCCCN2[C@H](CO)[C@H](c3ccc(-c4cncnc4)cc3)[C@@H]2C1,/,/,103,.,.,/
CNC(=O)C[C@@H]1CC[C@H]2[C@H](COc3ccc(NC(=O)c4ccc(F)cc4)cc3C(=O)N2C)O1,/,.,.,.,.,/
CNC[C@H]1OCCCC[C@@H](C)Oc2ccc(NC(=O)NC(C)C)cc2C(=O)N([C@@H](C)CO)C[C@@H]1C,/,.,.,.,.,/
Cn1c(CN2CCCCC2)nc2cc(NC(=O)c3ccccc3)ccc21,.,.,.,/,.,.
CO[C@@H]1CN(C)C(=O)c2ccc(NC(=O)NC(C)C)cc2OC[C@@H](C)NC[C@@H]1C,/,.,.,.,.,/
SMILES,Rtt109 Vps75,HIV Env fusion,Cneo AK release,INS-1E GSIS act,miR122 inh,dFosB act
COc1ccc(/C=C2\SC(=S)N(CC(=O)NC3CCS(=O)(=O)C3)C2=O)cc1 (configuration not stated),.,.,.,.,.,47.3
Cc1cc(Cl)c(S(=O)(=O)N2CCSCC2)cc1OCC(=O)NC1CCCCC1,.,93,.,/,.,.
CCCCCC(O)CCCC(=O)O (configuration not stated),.,.,.,.,.,.
CCCOc1ccc(C(=O)NNC(=S)NC(=O)CC)cc1,.,60,.,/,.,.
CCOc1ccc(/C=C2\SC(=S)N(NS(=O)(=O)c3ccc(C)cc3)C2=O)cc1OC,.,.,.,42,.,.
CN(C)C(=O)C[C@@H]1CC[C@H]2[C@@H](COC[C@H](O)CN2C(=O)C2CCCC2)O1,/,.,.,.,.,/
CO[C@@H]1CN(C)C(=O)c2cc(NC(=O)C3CCOCC3)ccc2OC[C@H](C)NC[C@@H]1C,/,.,101.7,.,.,/
CCOC(=O)C1CCCCN1C(=O)CCc1c(C)nc2cc(-c3ccccc3)nn2c1C (configuration not stated),.,61,.,.,.,.
Cc1ccc(N(C(=O)Cc2cccs2)C(C(=O)NC2CCCCC2)c2ccccn2)cc1C (configuration not stated),.,82,/,.,/,.
C[C@H]1CN(C)C(=O)c2cc([N+](=O)[O-])ccc2O[C@@H]1CN(C)C(=O)OC(C)(C)C,/,/,/,.,/,/
COc1cc(NS(=O)(=O)c2cc(C)ccc2OC)c(OC)cc1Cl,.,/,.,/,.,.
COc1ccccc1C#Cc1ccc2c(c1)O[C@@H](CN(C)C(C)=O)[C@@H](C)CN([C@H](C)CO)S2(=O)=O,/,.,99,.,.,/
Cc1noc(C)c1NC(=O)N(C)C[C@@H]1OCCCC[C@H](C)Oc2ccc(N(C)C)cc2C(=O)N([C@H](C)CO)C[C@H]1C,/,.,.,/,.,/
CCOC1=C2[C@@H](CN(S(=O)(=O)c3ccccc3C)[C@H]2c2ccc(Cl)cc2)[C@H]2C(=O)NC(=O)[C@H]2C1,/,79,.,.,.,/
CC(=O)N(C)C[C@H]1[C@H](c2ccc(C3=CCCC3)cc2)[C@H](CO)N1CC1CC1,/,/,.,.,.,/
O=C(C[C@H]1C=C[C@H](NC(=O)c2ccccc2)[C@H](CO)O1)NCc1ccc(Oc2ccccc2)cc1,/,/,/,.,/,/
C[C@@H]1CCCCO[C@@H](CN(C)Cc2ccc(C(=O)O)cc2)[C@H](C)CN([C@@H](C)CO)C(=O)c2cc(NS(=O)(=O)c3cn(C)cn3)ccc2O1,/,.,.,.,.,/
C[C@@H]1CN([C@H](C)CO)C(=O)c2cccc(NS(=O)(=O)c3ccccc3)c2O[C@@H]1CN(C)Cc1ccc(Cl)c(Cl)c1,/,81[16.7 µM],.,.,.,/
CCCNC(=O)Nc1ccc2c(c1)C(=O)N(C)C[C@H](OC)[C@@H](C)CN(Cc1ccccc1)[C@@H](C)CO2,/,/,/,.,.,/
COc1ccccc1NC(=O)N[C@@H]1CC[C@@H](CCn2cc(C3(O)CCCC3)nn2)O[C@H]1CO,/,.,94,.,.,/
O=C(CNC(=O)c1ccccc1)N/N=C/c1cc(Br)ccc1O,.,/,.,.,.,.
CCC(=O)N(C)C[C@@H]1Oc2cc(C#CCOC)ccc2S(=O)(=O)N([C@H](C)CO)C[C@@H]1C,/,.,.,.,.,/
Cc1cc(C)n(CC(=O)n2c3ccccc3c3ccccc32)n1,.,/,.,52.9,.,.
